The source of these data is ChEMBL document CHEMBL5385915 (J Med Chem, 2024).

The assay has as its system Mycobacterium tuberculosis. The assay can be described thus: Antitubercular activity against multidrug-resistant Mycobacterium tuberculosis 08/00483E assessed as inhibition of bacterial growth measured for 7 days by REMA analysis. The class given is functional. The note with it: 168 h, time 7 day. The method in brief: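 REMA: 2-fold dilutions in CMM MOD2 medium, wells inoculated at 1×10^6 CFU/mL, 7 days at 37 °C with 200 rpm agitation; resazurin (0.02% w/v in PBS pH 7.4, 5% Tween 80) then 6 h at room temperature; OD570 vs vehicle; MIC99 by modified Gompertz function; three biological replicates.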

In brackets after ≈: the same amount, converted by molar mass.

Regarding `FC(F)(F)c1cc([C@H]2C[C@@H](CN3CCCC3)N2Cc2ccccc2Br)cc(C(F)(F)F)c1` (racemic), the MIC99 – broadly, the lowest concentration that inhibits either 99% of growth or 99% of the strains tested, depending on the study – is 16.8 µM (≈ 8.76 µg/mL).
